The subject of series [1] is Naegleria fowleri ATCC® 30808™ trophozoites. Briefly: In vitro activity assay. In kind it is cell-based. Conditions: for N. fowleri ATCC® 30808™ SI (CC50/IC50): selectivity index, CC50 J774A.1 / IC50 ATCC 30808. The method, boiled down: (§1)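 Both strains were grown axenically at 37 °C in 2% Bactocasitone with 10% FBS, penicillin G and streptomycin. Trophozoites from a 2*10^5 cells/ml stock were seeded in duplicate with serial compound dilutions in the same medium, plus a medium-only negative control. AlamarBlue (10% of medium volume) was added for 48 h at 37 °C with slight agitation, read at 570 nm […] with a 630 nm reference. Inhibitory concentrations came from non-linear regression; experiments were done in triplicate and averaged.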

For series [2], the system named is Naegleria fowleri ATCC® 30215™ trophozoites. Briefly: In vitro activity assay. In kind it is cell-based. Conditions: for N. fowleri ATCC® 30215™ SI (CC50/IC50): selectivity index, CC50 J774A.1 / IC50 ATCC 30215. The method, boiled down:
as §1

A short description of the next series: Cytotoxicity assay. The class given is cell-based. Conditions: mouse, J774A.1 murine macrophage cells. The method, boiled down:
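J774A.1 macrophages were kept in DMEM with 10% FBS and 10 μg/mL gentamicin at 37 °C, 5% CO2. Cells from a 10^5 cells/ml stock got a range of compound concentrations plus AlamarBlue (10% of medium volume), with a medium-only negative control. Incubation was 24 h at 37 °C in 5% CO2, and CC50 was derived from the read-out.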

The conditions of series [3]: various species plasma; ref Tian et al., 2016; cited from earlier work.
The conditions of series [4]: ref Tian et al., 2016; cited from earlier work.

SMILES strings stand for the structures. Some results are limits rather than exact numbers.

Regarding `CCCCCCCCCCCCCCCCOP(=O)([O-])OCC[N+](C)(C)C` [Miltefosine], in series [1], the “N. fowleri ATCC® 30808™ SI (CC50/IC50)” value is 3.301. Moreover, the “N. fowleri ATCC® 30215™ SI (CC50/IC50)” value in series [2] is 1.568. In “Cytotoxicity assay”, the CC50 (usually the concentration at which the toxic effect on the cells reaches its halfway point) at 24 h came to 128000 ± 8850 nM.
As to `C[C@@H]1[C@H](O)[C@@H](C)/C=C/C=C/C=C/C=C/C=C/C=C/C=C/[C@H](O[C@@H]2O[C@H](C)[C@@H](O)[C@H](N)[C@@H]2O)C[C@@H]2O[C@](O)(C[C@@H](O)C[C@@H](O)[C@H](O)CC[C@@H](O)C[C@@H](O)CC(=O)O[C@H]1C)C[C@H](O)[C@H]2C(=O)O` [Amphotericin B], the IC50 (as a rule, the concentration that gives 50% inhibition) came out at 121 ± 32 nM in series [1] (Naegleria fowleri, ATCC30808, 48 h, read-out: N. fowleri ATCC® 30808™ IC50) and 166 ± 26 nM in series [2] (Naegleria fowleri, ATCC30215, 48 h, read-out: N. fowleri ATCC® 30215™ IC50). Also, the “N. fowleri ATCC® 30808™ SI (CC50/IC50)” value in series [1] was at least 1652.893. Moreover, in series [2], the “N. fowleri ATCC® 30215™ SI (CC50/IC50)” value is on record as at least 1204.819. The compound also displayed a CC50 at 24 h in the series “Cytotoxicity assay” of at least 200000 nM.
In the case of `CCCCC1OC(=O)c2cc(Br)ccc21` (stereo not drawn) [Br-NBP, 3-butyl-6-bromo-1(3H)-isobenzofuranone], the “protein binding to plasma” value in series [3] is reported as “different degree protein binding to various species plasma”. In addition, in series [4], the half-life result was “short half-life”, the pharmacokinetic profile result is given as “good dose-linear pharmacokinetic profile” and the tissue distribution entry is “wide tissue distribution”.

The values above are taken from paper PMC8501684 (International Journal for Parasitology: Drugs and Drug …, 2021).
